Key:
Format in all cases: functional
[1] = system: K562; assay: Growth inhibition of human K562 cells incubated for 48 hrs by sulforhodamine B assay; conditions: K562, 48 h
Method in brief: (§1)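 NCI-60 five-dose SRB assay in RPMI 1640 with 5% FBS, 37 °C, 5% CO2. Compound given at five tenfold dilutions, 0.01–100 µM, for 48 h. Adherent cells fixed with TCA, suspension cells with 16% final TCA. Bound SRB read at 515 nm and growth calculated against time-zero and untreated controls. GI50 taken from dose–response curves as the concentration giving a 50% decrease in net cell growth.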

[2] = system: SF-295; assay: Growth inhibition of human SF295 cells incubated for 48 hrs by sulforhodamine B assay; conditions: SF-295, 48 h
Method in brief: (§2)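 NCI-60 five-dose SRB assay. Cells were exposed for 48 h to tenfold dilutions of 0.01, 0.1, 1, 10 and 100 µM, in RPMI 1640 with 5% FBS. Plates fixed with TCA at the time of drug addition served as the time-zero reference. GI50 is the concentration giving a 50% reduction in net growth. TGI is total growth inhibition. LC50 is a net 50% loss of the initial cells.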

[3] = system: SNB-19; assay: Growth inhibition of human SNB19 cells incubated for 48 hrs by sulforhodamine B assay; conditions: SNB-19, 48 h; method in brief: as §2
[4] = system: SK-MEL-5; assay: Growth inhibition of human SK-MEL-5 cells incubated for 48 hrs by sulforhodamine B assay; conditions: SK-MEL-5, 48 h; method in brief: as §2
[5] = system: Hs-578T; assay: Growth inhibition of human Hs 578T cells incubated for 48 hrs by sulforhodamine B assay; method in brief: as §1
[6] = system: IGROV-1; assay: Growth inhibition of human IGROV1 cells assessed as cell viability at 100 uM incubated for 48 hrs by sulforhodamine B assay; conditions: IGROV-1, 48 h, read-out: Activity
[7] = system: LOX IMVI; assay: Growth inhibition of human LOXIMVI cells assessed as cell viability at 100 uM incubated for 48 hrs by sulforhodamine B assay; conditions: read-out: Activity
[8] = system: SF-295; assay: Growth inhibition of human SF295 cells assessed as cell viability at 100 uM incubated for 48 hrs by sulforhodamine B assay; conditions: SF-295, 48 h, read-out: Activity
[9] = system: KM12; assay: Growth inhibition of human KM12 cells assessed as cell viability at 100 uM incubated for 48 hrs by sulforhodamine B assay; conditions: KM12, 48 h, read-out: Activity
[10] = system: COLO 205; assay: Growth inhibition of human COLO205 cells assessed as cell viability at 100 uM incubated for 48 hrs by sulforhodamine B assay; conditions: COLO 205, 48 h, read-out: Activity
[11] = system: NCI-H226; assay: Growth inhibition of human NCI-H226 cells assessed as cell viability at 100 uM incubated for 48 hrs by sulforhodamine B assay; conditions: NCI-H226, 48 h, read-out: Activity
[12] = system: T47D; assay: Growth inhibition of human T47D cells assessed as cell viability at 1 uM incubated for 48 hrs by sulforhodamine B assay; conditions: read-out: Activity
[13] = system: OVCAR-5; assay: Growth inhibition of human OVCAR5 cells assessed as cell viability at 1 uM incubated for 48 hrs by sulforhodamine B assay; conditions: OVCAR-5, 48 h, read-out: Activity
[14] = system: HCT-15; assay: Growth inhibition of human HCT15 cells assessed as cell viability at 1 uM incubated for 48 hrs by sulforhodamine B assay; conditions: HCT-15, 48 h, read-out: Activity
[15] = system: EKVX; assay: Growth inhibition of human EKVX cells assessed as cell viability at 1 uM incubated for 48 hrs by sulforhodamine B assay; conditions: read-out: Activity
[16] = system: SR; assay: Growth inhibition of human SR cells assessed as cell viability at 1 uM incubated for 48 hrs by sulforhodamine B assay; conditions: read-out: Activity
[17] = system: Hs-578T; assay: Growth inhibition of human Hs 578T cells assessed as cell viability at 0.1 uM incubated for 48 hrs by sulforhodamine B assay; conditions: read-out: Activity
[18] = system: UO-31; assay: Growth inhibition of human UO31 cells assessed as cell viability at 0.1 uM incubated for 48 hrs by sulforhodamine B assay; conditions: UO-31, 48 h, read-out: Activity
[19] = system: TK-10; assay: Growth inhibition of human TK10 cells assessed as cell viability at 0.1 uM incubated for 48 hrs by sulforhodamine B assay; conditions: TK-10, 48 h, read-out: Activity
[20] = system: SK-MEL-5; assay: Growth inhibition of human SK-MEL-5 cells assessed as cell viability at 0.1 uM incubated for 48 hrs by sulforhodamine B assay; conditions: SK-MEL-5, 48 h, read-out: Activity
[21] = system: SNB-19; assay: Growth inhibition of human SNB19 cells assessed as cell viability at 0.1 uM incubated for 48 hrs by sulforhodamine B assay; conditions: SNB-19, 48 h, read-out: Activity
[22] = system: SF-295; assay: Growth inhibition of human SF295 cells assessed as cell viability at 0.1 uM incubated for 48 hrs by sulforhodamine B assay; conditions: SF-295, 48 h, read-out: Activity
[23] = system: SW-620; assay: Growth inhibition of human SW620 cells assessed as cell viability at 0.1 uM incubated for 48 hrs by sulforhodamine B assay; conditions: SW-620, 48 h, read-out: Activity
[24] = system: KM12; assay: Growth inhibition of human KM12 cells assessed as cell viability at 0.1 uM incubated for 48 hrs by sulforhodamine B assay; conditions: KM12, 48 h, read-out: Activity
[25] = system: Hs-578T; assay: Growth inhibition of human Hs 578T cells assessed as cell viability at 0.001 uM incubated for 48 hrs by sulforhodamine B assay relative to control; conditions: read-out: Activity
[26] = system: NCI/ADR-RES; assay: Growth inhibition of human NCI/ADR-RES cells assessed as cell viability at 0.001 uM incubated for 48 hrs by sulforhodamine B assay relative to control; conditions: read-out: Activity
[27] = system: SF-539; assay: Growth inhibition of human SF539 cells assessed as cell viability at 0.001 uM incubated for 48 hrs by sulforhodamine B assay relative to control; conditions: SF-539, 48 h, read-out: Activity
[28] = system: HCT-15; assay: Growth inhibition of human HCT15 cells assessed as cell viability at 0.001 uM incubated for 48 hrs by sulforhodamine B assay relative to control; conditions: HCT-15, 48 h, read-out: Activity
[29] = system: K562; assay: Growth inhibition of human K562 cells assessed as cell viability at 0.001 uM incubated for 48 hrs by sulforhodamine B assay relative to control; conditions: K562, 48 h, read-out: Activity
[30] = read-out: LC50 (the source's name)
[31] = read-out: pLC50 (the source's name) (converted)

With CC1=C(C(=O)OCc2ccccc2)C(c2ccc3c(c2)OCO3)n2c(nc3ccccc32)N1 (racemic) the GI50 ([1]; read-out: GI50) was 0.34 µM, the CC50 [1, 30] was > 100 µM and the TGI ([1]; read-out: TGI) was > 100 µM. The GI50 ([1]; read-out: pGI50 (converted)) was 0.347 µM, the CC50 [1, 31] was > 100 µM and the TGI ([1]; read-out: pTGI) was > 100 µM. The GI50 ([2]; read-out: GI50) was 0.33 µM, the LC50 (concentration causing 50% net loss of initial cells) ([2]; read-out: LC50) was > 100 µM and the TGI ([2]; read-out: TGI) was > 100 µM. For the same compound, the GI50 ([2]; read-out: pGI50 (converted)) was 0.331 µM, the LC50 (concentration causing 50% net loss of initial cells) ([2]; read-out: pLC50 (converted)) was > 100 µM and the TGI ([2]; read-out: pTGI) was > 100 µM. The GI50 ([3]; read-out: GI50) was 0.56 µM, the CC50 [3, 30] was > 100 µM and the TGI ([3]; read-out: TGI) was > 100 µM. The GI50 ([3]; read-out: pGI50 (converted)) was 0.562 µM, the CC50 [3, 31] was > 100 µM and the TGI ([3]; read-out: pTGI) was > 100 µM. The GI50 ([4]; read-out: GI50) was 0.54 µM, the CC50 [4, 30] was > 100 µM and the TGI ([4]; read-out: TGI) was > 100 µM. The GI50 ([4]; read-out: pGI50 (converted)) was 0.537 µM, the CC50 [4, 31] was > 100 µM and the TGI ([4]; read-out: pTGI) was > 100 µM. For the same compound, the GI50 ([5]; read-out: GI50) was 0.28 µM, the CC50 [5, 30] was > 100 µM and the TGI ([5]; read-out: TGI) was 23.8 µM. The GI50 ([5]; read-out: pGI50 (converted)) was 0.282 µM, the CC50 [5, 31] was > 100 µM and the TGI ([5]; read-out: pTGI (converted)) was 24 µM. It also gave a viability at 100 µM [6] of 29%, a viability at 100 µM [7] of 32% and a viability at 100 µM [8] of 8%. For the same compound, the viability at 100 µM [9] was 18%, the viability at 100 µM [10] was 39% and the viability at 100 µM [11] was 64%. For the same compound, the viability at 1 µM [12] was 30%, the viability at 1 µM [13] was 52% and the viability at 1 µM [14] was 25%. For the same compound, the viability at 1 µM [15] was 41%, the viability at 1 µM [16] was 52% and the viability at 0.1 µM [17] was 88%. The viability at 0.1 µM [18] was 93%, the viability at 0.1 µM [19] was 91% and the viability at 0.1 µM [20] was 98%. The viability at 0.1 µM [21] was 95%, the viability at 0.1 µM [22] was 87% and the viability at 0.1 µM [23] was 89%. It also gave a viability at 0.1 µM [24] of 86%, a viability at 0.001 µM [25] of 87% and a viability at 0.001 µM [26] of 93%. For the same compound, the viability at 0.001 µM [27] was 91%, the viability at 0.001 µM [28] was 92% and the viability at 0.001 µM [29] was 93%.

From ChEMBL document CHEMBL4406880, “Design, synthesis, and bioactivity of dihydropyrimidine derivatives as kinesin spindle protein inhibitors” (Bioorg Med Chem, 2019)
